From paper PMC2780000 (Biochemistry, 2009)
Residue numbers refer to the chain shown, from its start.

Key:
Assay in all cases: aerobic spectrophotometric titration of flavin absorbance
Type in all cases: binding
[1] = biological target: T1, Class 2 dihydroorotate dehydrogenase (DHOD) from E. coli (Escherichia coli, UniProt P0A7E1, S175A)
T1 sequence (P0A7E1 1-336 S175A): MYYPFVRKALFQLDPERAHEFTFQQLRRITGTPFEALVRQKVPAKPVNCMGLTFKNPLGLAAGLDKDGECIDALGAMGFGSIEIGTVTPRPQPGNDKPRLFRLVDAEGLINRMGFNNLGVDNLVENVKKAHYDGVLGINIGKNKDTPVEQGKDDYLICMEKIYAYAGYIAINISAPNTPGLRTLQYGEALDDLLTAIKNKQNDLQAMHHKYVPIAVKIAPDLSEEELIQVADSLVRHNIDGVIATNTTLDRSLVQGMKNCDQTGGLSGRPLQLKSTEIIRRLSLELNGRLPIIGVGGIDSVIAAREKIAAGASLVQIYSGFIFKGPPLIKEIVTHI
Procedure, shortened: (§1)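 Enzymes (wild-type and mutants) expressed from the pAG-1 plasmid in E. coli SØ6645, purified, stored at −80 °C in 50% glycerol, and desalted into buffer before use. The oxidized enzyme in 0.1 M Tris-HCl, pH 8.5, 25 °C, was titrated aerobically with orotate in the same buffer. The flavin absorbance change (456→475 nm red-shift) vs orotate was fit to a binding equation using total enzyme and total ligand to give Kd.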

[2] = biological target: T2, Class 2 dihydroorotate dehydrogenase (DHOD) from E. coli (Escherichia coli, UniProt P0A7E1, F115L/T178V)
T2 sequence (P0A7E1 1-336 F115L/T178V): T1 sequence (P0A7E1 1-336 S175A) with F115L, A175S, T178V
Procedure, shortened: as §1

[3] = biological target: T3, Class 2 dihydroorotate dehydrogenase (DHOD) from E. coli (Escherichia coli, UniProt P0A7E1, T178V)
T3 sequence (P0A7E1 1-336 T178V): T1 sequence (P0A7E1 1-336 S175A) with A175S, T178V
Procedure, shortened: as §1

[4] = biological target: T4, Class 2 dihydroorotate dehydrogenase (DHOD) from E. coli (Escherichia coli, UniProt P0A7E1, T178A)
T4 sequence (P0A7E1 1-336 T178A): T1 sequence (P0A7E1 1-336 S175A) with A175S, T178A
Procedure, shortened: as §1

[5] = biological target: T5, Class 2 dihydroorotate dehydrogenase (DHOD) from E. coli (Escherichia coli, UniProt P0A7E1, F115W)
T5 sequence (P0A7E1 1-336 F115W): T1 sequence (P0A7E1 1-336 S175A) with F115W, A175S
Procedure, shortened: as §1

[6] = biological target: T6, Class 2 dihydroorotate dehydrogenase (DHOD) from E. coli (Escherichia coli, UniProt P0A7E1, F115A)
T6 sequence (P0A7E1 1-336 F115A): T1 sequence (P0A7E1 1-336 S175A) with F115A, A175S
Procedure, shortened: as §1

[7] = biological target: T7, Class 2 dihydroorotate dehydrogenase (DHOD) from E. coli (Escherichia coli, UniProt P0A7E1, T178S)
T7 sequence (P0A7E1 1-336 T178S): T1 sequence (P0A7E1 1-336 S175A) with A175S, T178S
Procedure, shortened: as §1

[8] = biological target: T8, Class 2 dihydroorotate dehydrogenase (DHOD) from E. coli (Escherichia coli, UniProt P0A7E1, F115L)
T8 sequence (P0A7E1 1-336 F115L): T1 sequence (P0A7E1 1-336 S175A) with F115L, A175S
Procedure, shortened: as §1

Question: With `O=C(O)c1cc(=O)[nH]c(=O)[nH]1` [orotate] as the compound, how does the Kd [1] read?
Answer: 9.9 ± 0.9 µM

Question: And the Kd [2]?
Answer: 4.6 ± 0.3 µM

Question: What about the Kd [3] of the same compound?
Answer: 0.56 ± 0.04 µM

Question: What about the Kd [4] of the same compound?
Answer: 6.1 ± 0.8 µM

Question: What about the Kd [5] of the same compound?
Answer: 8.1 ± 0.4 µM

Question: What about the Kd [6] of the same compound?
Answer: 3.8 ± 0.5 µM

Question: And the Kd [7]?
Answer: 1.1 ± 0.4 µM

Question: And the Kd [8]?
Answer: 3.7 ± 0.3 µM
